The source made the active and inactive calls. The calls are words filed in the database; no cut-off is given here.
Key:
[1] = tested on: Mus musculus; assay: Cognition enhancement activity in double APP/PS1 transgenic Alzheimer's disease mouse model assessed as decrease in escape latency at 30 mg/kg/day, po for 80 days by Morris water maze test; assay type: functional, organism-based
Method in brief: (§1)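 APP/PS1 double transgenic mice, six months old, gavaged 30 mg/kg/day in 0.5% CMC-Na for 80 days; vehicle mice and WT C57BL/6 received blank CMC-Na. Escape latency recorded daily over the training trials; n = 10, mean ± SD, two-way ANOVA.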

[2] = tested on: Mus musculus; assay: Cognition enhancement activity in double APP/PS1 transgenic Alzheimer's disease mouse model assessed as decrease in path searching behavior at 30 mg/kg/day, po for 80 days by Morris water maze test; assay type: functional, organism-based; method in brief: as §1
[3] = tested on: Mus musculus; assay: Cognition enhancement activity in double APP/PS1 transgenic Alzheimer's disease mouse model assessed as increase in number of effective region crossing at 30 mg/kg/day, po for 80 days by Morris water maze test; assay type: functional, organism-based
Method in brief: (§2)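 APP/PS1 mice, six months old, gavaged 30 mg/kg/day in 0.5% CMC-Na for 80 days. Probe trial was a single 90 s free swim with the platform absent; effective region is twice the platform diameter. n = 10, mean ± SD, two-way ANOVA.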

[4] = tested on: Mus musculus; assay: Cognition enhancement activity in double APP/PS1 transgenic Alzheimer's disease mouse model assessed as increase in number of virtual platform crossing at 30 mg/kg/day, po for 80 days by Morris water maze test; assay type: functional, organism-based; method in brief: as §2
[5] = tested on: PC-12; assay: Induction of rat PC12 cell proliferation at 10 uM after 72 hrs by microscopic analysis; assay type: functional, cell-based
Method in brief: (§3)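 Undifferentiated PC12 cells cultured 72 h with compound at 0.5–50 µM (images at 10 µM) or with NGF 50 ng/ml, then examined under a digital microscope.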

[6] = tested on: PC-12; assay: Induction of rat PC12 cell proliferation at 0.5 to 50 uM after 72 hrs by microscopic analysis; assay type: functional, cell-based; method in brief: as §3
[7] = molecular target: Amyloid-beta precursor protein (Homo sapiens) (UniProt P05067); assay: Inhibition of amyloid beta (1 to 42) (unknown origin) self-induced aggregation at compound to amyloid beta ratio of 1:1 after 48 hrs by thioflavin-T fluorescence assay relative to control; conditions: concentration not given here
Method in brief: (§4)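 Aβ1-42 at 25 µM with compound at 1:1 in 50 mM PBS, pH 7.4, 37 °C, read by ThT fluorescence or by TEM. Disaggregation was done on preformed aggregates. ThT data are mean ± SD of at least three experiments.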

[8] = molecular target: Amyloid-beta precursor protein (Homo sapiens) (UniProt P05067); assay: Induction of disaggregation of amyloid beta (1 to 42) (unknown origin) fibrils at compound to amyloid beta ratio of 1:1 after 48 hrs by thioflavin-T fluorescence assay relative to control; method in brief: as §4
[9] = Antioxidant activity assessed as AAPH radical scavenging activity by measuring trolox equivalent at 10 to 20 uM preincubated for 10 mins followed by AAPH addition measured every min for 120 mins in presence of clioquinol by ORAC-FL assay; assay type: functional
Method in brief: (§5)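 ORAC-FL: compound at 10 µM (or 20 µM) in 75 mM phosphate pH 7.4 with fluorescein (70 nM final), preincubated 10 min at 37 °C, then AAPH added. Fluorescence (ex 485/em 520) read each minute for 120 min. Net AUC converted to Trolox equivalents via a 10–100 µM Trolox curve; three independent experiments.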

[10] = Induction of disaggregation of Cu2+ -associated amyloid beta (1 to 42) (unknown origin) fibrils assessed as small-sized nonfibrillar amorphos amyloid beta at compound/amyloid beta/Cu2+ ratio of 2:1:1 after 48 hrs by TEM analysis
Method in brief: (§6)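 Chelator, Aβ1-42 (25 µM) and Cu2+ at 2:1:1 in HEPES/NaCl, pH 6.6, 37 °C; inhibition measured on fresh peptide and disaggregation on preformed Cu2+-Aβ aggregates. Read by ThT fluorescence (at least three experiments) or by TEM.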

[11] = molecular target: Amyloid-beta precursor protein (Homo sapiens) (UniProt P05067); assay: Induction of disaggregation of Cu2+ -associated amyloid beta (1 to 42) (unknown origin) fibrils at compound/amyloid beta/Cu2+ ratio of 2:1:1 after 48 hrs by thioflavin T-based fluorometric assay relative to control; method in brief: as §6
[12] = tested on: Mus musculus; assay: Induction of cell proliferation in C57BL/6 mouse hippocampal neurons in CA1 region assessed as BrdU-incorporation at 0.5 uL/hr, icv for 7 days by immunohistochemical analysis (reference value: 3.2%); assay type: functional
[13] = tested on: Mus musculus; assay: Induction of cell proliferation in C57BL/6 mouse hippocampal neurons in CA2 region assessed as BrdU-incorporation at 30 mg/kg, po administered via gavage for 7 days by immunohistochemical analysis (reference value: 2.4%); assay type: functional
Method in brief: (§7)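 C57BL/6 mice, 12 weeks old, n = 6, individually housed beforehand without wheels. Compound gavaged 30 mg/kg/day for 7 days with daily IP BrdU 50 mg/kg; BrdU+ cells counted by immunohistochemistry per hippocampal volume; two-way ANOVA.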

[14] = tested on: Mus musculus; assay: Induction of cell proliferation in C57BL/6 mouse hippocampal neurons in CA1 region assessed as BrdU-incorporation at 30 mg/kg, po administered via gavage for 7 days by immunohistochemical analysis (reference value: 2.3%); assay type: functional; method in brief: as §7
[15] = Inhibition of Cu2+ - induced amyloid beta (1 to 42) (unknown origin) aggregation assessed as small-sized nonfibrillar amorphos amyloid beta at compound/amyloid beta/Cu2+ ratio of 2:1:1 after 48 hrs by TEM analysis; method in brief: as §6
[16] = tested on: Mus musculus; assay: Induction of cell proliferation in C57BL/6 mouse hippocampal neurons in DG region assessed as BrdU-incorporation at 30 mg/kg, po administered via gavage for 7 days by immunohistochemical analysis (reference value: 2.2%); assay type: functional; method in brief: as §7
[17] = tested on: Mus musculus; assay: Induction of cell proliferation in C57BL/6 mouse hippocampal neurons in CA3 region assessed as BrdU-incorporation at 30 mg/kg, po administered via gavage for 7 days by immunohistochemical analysis (reference value: 1.5%); assay type: functional; method in brief: as §7
[18] = tested on: Mus musculus; assay: Induction of cell proliferation in C57BL/6 mouse hippocampal neurons in DG region assessed as BrdU-incorporation at 0.5 uL/hr, icv for 7 days by immunohistochemical analysis (reference value: 7.8%); assay type: functional
[19] = tested on: Mus musculus; assay: Induction of cell proliferation in C57BL/6 mouse hippocampal neurons in CA2 region assessed as BrdU-incorporation at 0.5 uL/hr, icv for 7 days by immunohistochemical analysis (reference value: 2.4%); assay type: functional
[20] = tested on: SH-SY5Y; assay: Neuroprotective activity against t-BuOOH-induced oxidative stress in human SH-SY5Y cells assessed as inhibition ROS accumulation pre-incubated for 24 hrs before t-BuOOH challnge for 30 mins by DCFH-DA probe based fluorescence assay; assay type: functional, cell-based
Method in brief: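 SH-SY5Y cells; test agents at 1–0.01 µM, oxidative stress induced by tert-butyl hydroperoxide; intracellular ROS read by DCFH-DA fluorescence; at least three independent experiments in sextuplicate; EC50 derived.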

[21] = Inhibition of Cu2+ - induced amyloid beta (1 to 42) (unknown origin) aggregation at compound/amyloid beta/Cu2+ ratio of 2:1:1 after 48 hrs by thioflavin T-based fluorometric assay relative to control; conditions: concentration not given here; method in brief: as §6
[22] = molecular target: Amyloid-beta precursor protein (Homo sapiens) (UniProt P05067); assay: Inhibition of amyloid beta (1 to 42) (unknown origin) self-induced aggregation at 5 uM after 48 hrs in presence of clioquinol by thioflavin-T fluorescence assay relative to control
Method in brief: (§8)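 ThT assay of Aβ1-42 self-aggregation: Aβ1-42 25 µM with inhibitor 5 µM (5:1); three independent experiments, each in triplicate.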

[23] = tested on: Mus musculus; assay: Induction of cell proliferation in C57BL/6 mouse hippocampal neurons in CA3 region assessed as BrdU-incorporation at 0.5 uL/hr, icv for 7 days by immunohistochemical analysis (reference value: 1.4%); assay type: functional
[24] = molecular target: Amyloid-beta precursor protein (Homo sapiens) (UniProt P05067); assay: Inhibition of amyloid beta (1 to 42) (unknown origin) self-induced aggregation assessed as reduction in unstructured aggregates at compound to amyloid beta ratio of 1:1 after 48 hrs by TEM analysis; method in brief: as §4
[25] = molecular target: Amyloid-beta precursor protein (Homo sapiens) (UniProt P05067); assay: Induction of disaggregation of amyloid beta (1 to 42) (unknown origin) assessed as narrow aggregation at compound to amyloid beta ratio of 1:1 after 48 hrs by TEM analysis; method in brief: as §4
[26] = Metal chelating activity assessed as compound-Fe3+ complex formation by measuring absorption spectrum at 50 uM after 30 mins by UV-Visible spectrophotometric analysis (reference value: 314 nm)
Method in brief: (§9)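 Ligand 50 µM alone or with 50 µM CuSO4, ZnCl2, FeSO4 or FeCl3 in 20 mM HEPES, 150 mM NaCl, pH 7.4; UV-vis absorbance spectra recorded. For Cu2+, titration at room temperature with absorbance at 338 nm gave stoichiometry.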

[27] = molecular target: Amyloid-beta precursor protein (Homo sapiens) (UniProt P05067); assay: Induction of disaggregation of amyloid beta (1 to 42) (unknown origin) assessed as shorter aggregation at compound to amyloid beta ratio of 1:1 after 48 hrs by TEM analysis; method in brief: as §4
[28] = Metal chelating activity assessed as compound-Fe2+ complex formation by measuring absorption spectrum at 50 uM after 30 mins by UV-Visible spectrophotometric analysis (reference value: 314 nm); method in brief: as §9
[29] = tested on: PC-12; assay: Induction of rat PC12 cell proliferation at 0.5 to 50 uM after 72 hrs in presence of ERK inhibitor U0126 by MTT assay; assay type: functional, cell-based
Method in brief: (§10)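 PC12 cells treated with compound together with U0126 (ERK inhibitor, 1 µM) or SB203580 (p38 inhibitor, 1 µM); survival measured by MTT, expressed as percent of control, mean ± SD of at least three experiments.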

[30] = molecular target: Amyloid-beta precursor protein (Homo sapiens) (UniProt P05067); assay: Inhibition of amyloid beta (1 to 42) (unknown origin) self-induced aggregation assessed as thinner fibrils at compound to amyloid beta ratio of 1:1 after 48 hrs by TEM analysis; method in brief: as §4
[31] = Metal chelating activity assessed as compound-Zn2+ complex formation by measuring absorption spectrum at 50 uM after 30 mins by UV-Visible spectrophotometric analysis (reference value: 314 nm); method in brief: as §9
[32] = Metal chelating activity assessed as compound-Cu2+ complex formation by measuring absorption spectrum at 50 uM after 30 mins by UV-Visible spectrophotometric analysis (reference value: 314 nm); method in brief: as §9
[33] = tested on: PC-12; assay: Induction of rat PC12 cell proliferation at 0.5 to 50 uM after 72 hrs in presence of p38 inhibitor SB203580 by MTT assay; assay type: functional, cell-based; method in brief: as §10
[34] = molecular target: Amyloid-beta precursor protein (Homo sapiens) (UniProt P05067); assay: Inhibition of amyloid beta (1 to 42) (unknown origin) self-induced aggregation assessed as less dense fibrils at compound to amyloid beta ratio of 1:1 after 48 hrs by TEM analysis; method in brief: as §4
[35] = Metal chelating activity assessed as compound-Cu2+ complex formation at 50 uM after 30 mins by mass spectrometry
[36] = molecular target: Amyloid-beta precursor protein (Homo sapiens) (UniProt P05067); assay: Inhibition of amyloid beta (1 to 42) (unknown origin) self-induced aggregation at 5 uM after 48 hrs in presence of melatonin by thioflavin-T fluorescence assay relative to control; method in brief: as §8
[37] = Antioxidant activity assessed as AAPH radical scavenging activity by measuring trolox equivalent at 10 to 20 uM preincubated for 10 mins followed by AAPH addition measured every min for 120 mins in presence of melatonin by ORAC-FL assay; assay type: functional; method in brief: as §5

Amyloid-beta precursor protein (Homo sapiens), sequence (P05067 whole entry): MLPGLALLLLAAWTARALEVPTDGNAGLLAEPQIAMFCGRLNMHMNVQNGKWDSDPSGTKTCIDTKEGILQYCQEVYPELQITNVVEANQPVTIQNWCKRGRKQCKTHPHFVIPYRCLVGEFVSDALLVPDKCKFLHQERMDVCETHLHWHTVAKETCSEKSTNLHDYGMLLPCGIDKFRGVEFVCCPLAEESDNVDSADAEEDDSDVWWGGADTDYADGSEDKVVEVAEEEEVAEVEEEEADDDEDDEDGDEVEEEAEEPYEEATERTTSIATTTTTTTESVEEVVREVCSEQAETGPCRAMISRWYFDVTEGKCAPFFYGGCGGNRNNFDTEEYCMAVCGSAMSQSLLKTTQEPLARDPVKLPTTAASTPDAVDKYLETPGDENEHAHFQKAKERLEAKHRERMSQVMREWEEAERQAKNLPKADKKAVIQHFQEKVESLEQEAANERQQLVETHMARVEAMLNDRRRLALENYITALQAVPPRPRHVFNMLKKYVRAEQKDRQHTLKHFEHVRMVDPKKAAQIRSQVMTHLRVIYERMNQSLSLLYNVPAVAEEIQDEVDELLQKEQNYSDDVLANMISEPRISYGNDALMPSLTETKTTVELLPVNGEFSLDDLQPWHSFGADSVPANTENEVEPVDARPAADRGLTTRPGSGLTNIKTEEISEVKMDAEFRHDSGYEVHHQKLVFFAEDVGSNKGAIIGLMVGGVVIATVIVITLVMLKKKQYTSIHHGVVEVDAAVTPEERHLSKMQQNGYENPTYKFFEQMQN

Row | EC50 [20] [nM] | Structure (SMILES) | Activity [1] | Activity [2] | Activity [3] | Activity [4] | Activity [5] | Activity [6] | inhibition [7] [%] | Activity [8] [%] | Activity [10] | Activity [11] [%] | inhibition [15] | inhibition [21] [%] | further results
1 | – | Oc1c(Cl)cc(Cl)c2ccc(-c3cc4cc5c(cc4[nH]3)OCO5)nc12 | Active | Active | Active | Active | Active | Active | 48.6 to 71.6 | 48.5 to 72.7 | – | – | – | – | –
2 | > 1000 | COc1ccc2[nH]cc(CCNC(C)=O)c2c1 [MELATONIN] | – | – | – | – | – | – | 49.1 | 44.3 | inactive | 24 | inactive | 47.8 | Activity (umolequiv/umol) [9]: 2.9; Activity [12]: 2.7%; Activity [13]: 1.6%; Activity [14]: 3.2%; Activity [16]: 9.4%; Activity [17]: 1.5%; Activity [18]: 27.4%; Activity [19]: 2.1%; inhibition [22]: 22.5%; Activity [23]: 1.2%
3 | – | Oc1ccc2[nH]c(-c3ccc4c(Cl)cc(Cl)c(O)c4n3)cc2c1 | Active | Active | Active | Active | Active | Active | 48.6 to 71.6 | 48.5 to 72.7 | Active | 83.3 | Active | 85.8 | inhibition [24]: Active; Activity [25]: Active; Activity [26]: 309 nm; Activity [27]: Active; Activity [28]: 324 nm; Activity [29]: inactive; inhibition [30]: Active; Activity [31]: 309 nm; Activity [32]: 338 nm; Activity [33]: inactive; inhibition [34]: Active; Activity [35]: Active
4 | > 1000 | Oc1c(I)cc(Cl)c2cccnc12 [CLIOQUINOL] | – | – | – | – | – | – | – | – | – | – | – | – | inhibition [36]: 22.5%; Activity (umolequiv/umol) [37]: 2.9

— ChEMBL document CHEMBL4118104, “Design, Synthesis, and Evaluation of Orally Bioavailable Quinoline-Indole Derivatives as Innovative Multitarget-Directed Ligands: Promotion of Cell Proliferation in the Adult Murine Hippocampus for the Treatment of Alzheimer's Disease” (J Med Chem, 2018)
